# Results published in ChEMBL document CHEMBL4402576, “Discovery and Development of Small-Molecule Inhibitors of Glycogen Synthase” (J Med Chem, 2020).
# Active and inactive are the calls of the source. The calls are words filed in the database; no cut-off is given here.
# Key:
# [1] = biological target: T1, Glycogen [starch] synthase, muscle (Homo sapiens) (UniProt P13807); test: Inhibition of C-terminal 6His-tagged wild type human GYS1 assessed as enzyme activity at 20 uM using UDPG as substrate in presence of 1 mM G-6-P by 14C-glucose incorporation assay relative to control; design: scale not given: the % may be the effect or the level left
# T1 sequence (whole entry): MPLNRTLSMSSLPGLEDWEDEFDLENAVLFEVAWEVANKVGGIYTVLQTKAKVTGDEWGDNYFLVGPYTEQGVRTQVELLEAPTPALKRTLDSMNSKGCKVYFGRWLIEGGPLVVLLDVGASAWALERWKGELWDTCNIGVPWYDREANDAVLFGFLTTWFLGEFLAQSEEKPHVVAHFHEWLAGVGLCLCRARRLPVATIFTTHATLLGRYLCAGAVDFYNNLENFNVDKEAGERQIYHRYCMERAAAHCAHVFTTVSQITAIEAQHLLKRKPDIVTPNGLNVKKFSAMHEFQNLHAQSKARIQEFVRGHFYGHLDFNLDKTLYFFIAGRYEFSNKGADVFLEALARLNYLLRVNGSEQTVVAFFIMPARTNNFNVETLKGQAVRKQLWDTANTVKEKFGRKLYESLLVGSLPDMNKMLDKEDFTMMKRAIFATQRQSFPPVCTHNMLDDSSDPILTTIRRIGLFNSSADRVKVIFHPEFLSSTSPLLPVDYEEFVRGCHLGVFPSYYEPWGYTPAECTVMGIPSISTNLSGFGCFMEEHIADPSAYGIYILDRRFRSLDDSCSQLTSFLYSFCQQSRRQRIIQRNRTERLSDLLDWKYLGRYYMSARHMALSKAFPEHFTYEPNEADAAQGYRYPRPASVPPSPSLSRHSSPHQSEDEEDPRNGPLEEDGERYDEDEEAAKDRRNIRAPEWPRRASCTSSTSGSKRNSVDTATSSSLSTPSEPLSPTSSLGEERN
# [2] = tested on: Saccharomyces cerevisiae; test: Inhibition of recombinant His-tagged yeast GYS2P expressed in Escherichia coli BL21(DE3) cells assessed as enzyme activity at 20 uM using UDPG as substrate in presence of G-6-P by 14C-glucose incorporation assay relative to control; design: scale not given: the % may be the effect or the level left
# [3] = organism: Homo sapiens; test: Inhibition of C-terminal 6His-tagged human GYS1 delta634S8,11N mutant assessed as enzyme activity at 20 uM using UDPG as substrate in presence of 0.4 mM G-6-P by 14C-glucose incorporation assay relative to control; design: scale not given: the % may be the effect or the level left
# [4] = biological target: T2, Glycogen [starch] synthase, muscle (Rattus norvegicus) (UniProt A2RRU1); test: Inhibition of glycogen synthase in rat-1 fibroblast cell lysates at 100 uM using 0.2 mM UDPG as substrate in presence of 1 mM G-6-P by 14C-glucose incorporation assay relative to control; type: subcellular; details: Lysate
# T2 sequence (whole entry): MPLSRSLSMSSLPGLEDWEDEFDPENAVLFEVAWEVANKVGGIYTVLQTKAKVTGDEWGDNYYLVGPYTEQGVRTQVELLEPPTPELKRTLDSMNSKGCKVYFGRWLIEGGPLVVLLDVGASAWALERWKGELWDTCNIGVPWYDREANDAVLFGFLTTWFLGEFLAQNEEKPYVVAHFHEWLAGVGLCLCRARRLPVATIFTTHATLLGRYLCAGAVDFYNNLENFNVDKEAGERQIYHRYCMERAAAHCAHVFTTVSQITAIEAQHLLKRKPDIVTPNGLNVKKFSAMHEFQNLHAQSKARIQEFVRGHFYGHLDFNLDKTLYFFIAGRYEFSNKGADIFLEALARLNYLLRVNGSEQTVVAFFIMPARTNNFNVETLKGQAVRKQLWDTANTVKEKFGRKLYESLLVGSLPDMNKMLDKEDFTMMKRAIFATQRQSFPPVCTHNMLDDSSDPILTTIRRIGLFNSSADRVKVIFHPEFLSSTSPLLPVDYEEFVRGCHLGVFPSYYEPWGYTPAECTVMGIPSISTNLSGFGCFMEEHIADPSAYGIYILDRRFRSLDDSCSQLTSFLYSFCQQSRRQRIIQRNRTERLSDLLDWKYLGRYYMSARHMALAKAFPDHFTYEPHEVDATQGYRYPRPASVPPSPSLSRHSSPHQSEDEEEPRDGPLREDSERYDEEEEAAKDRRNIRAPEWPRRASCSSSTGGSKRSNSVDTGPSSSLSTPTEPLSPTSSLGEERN
# Method in brief: (§1)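 Lysates came from HEK293 cells stably expressing PTG (5.5 mM glucose αMEM, 10% FBS, hygromycin) or from Rat-1 cells (25 mM glucose DMEM, 10% FBS), grown 3–4 days to confluency. Cells were lysed by freezing, scraping and sonication in Tris/EDTA/EGTA/NaF buffer with protease inhibitors and Triton. Assays used 0.15 mg/mL (HEK293-PTG) or 0.75 mg/mL (Rat-1) lysate in 50 mM Tris-HCl pH 7.8 with 6.7 mg/ml glycogen and 2% DMSO. Read-out was [14C]glucose incorporation relative to DMSO control, in triplicate.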
# [5] = biological target: T1, Glycogen [starch] synthase, muscle (Homo sapiens); test: Inhibition of glycogen synthase in human HEK293 cell lysates overexpressing mouse PTG at 100 uM using 0.2 mM UDPG as substrate in presence of 1 mM G-6-P by 14C-glucose incorporation assay relative to control; type: subcellular; details: Lysate; method in brief: as §1
# [6] = biological target: T3, Glycogen [starch] synthase, muscle (Homo sapiens, UniProt P13807); test: Inhibition of C-terminal 6His-tagged wild type human GYS1 using UDPG as substrate in presence of 1 mM G-6-P by 14C-glucose incorporation assay
# T3 sequence (P13807 whole entry): T1 sequence (whole entry)
# Method in brief: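 Full-length wild-type hGYS1 with C-terminal 6×His tag in place of the intein-chitin binding domain, Ni-NTA purified. Glucose transfer from UDP-[14C]glucose into glycogen with 0.2 mM UDPG and 1 mM G6P. Controls contained 2% (v/v) DMSO. IC50 was fitted by four-parameter logistic. Values are mean ± SEM of at least three independent experiments in duplicate.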
# [7] = organism: Homo sapiens; test: Inhibition of C-terminal 6His-tagged human GYS1 delta634S8,11N mutant assessed as enzyme activity at 300 uM using UDPG as substrate in presence of 0.4 mM G-6-P by 14C-glucose incorporation assay relative to control; design: scale not given: the % may be the effect or the level left
# [8] = biological target: T1, Glycogen [starch] synthase, muscle (Homo sapiens); test: Inhibition of C-terminal 6His-tagged wild type human GYS1 assessed as enzyme activity at 300 uM using UDPG as substrate in presence of 1 mM G-6-P by 14C-glucose incorporation assay relative to control; design: scale not given: the % may be the effect or the level left
# [9] = tested on: Saccharomyces cerevisiae; test: Inhibition of recombinant His-tagged yeast GYS2P expressed in Escherichia coli BL21(DE3) cells assessed as enzyme activity at 300 uM using UDPG as substrate in presence of G-6-P by 14C-glucose incorporation assay relative to control; design: scale not given: the % may be the effect or the level left
# [10] = biological target: T2, Glycogen [starch] synthase, muscle (Rattus norvegicus); test: Inhibition of glycogen synthase in rat-1 fibroblast cell lysates at 100 uM using 0.2 mM UDPG as substrate in presence of 1 mM G-6-P by 14C-glucose incorporation assay; type: subcellular; details: Lysate; method in brief: as §1
# [11] = biological target: T1, Glycogen [starch] synthase, muscle (Homo sapiens); test: Inhibition of glycogen synthase in human HEK293 cell lysates overexpressing mouse PTG at 100 uM using 0.2 mM UDPG as substrate in presence of 1 mM G-6-P by 14C-glucose incorporation assay; type: subcellular; details: Lysate; method in brief: as §1
# [12] = Competitive inhibition of recombinant His-tagged yeast GYS2P expressed in Escherichia coli BL21(DE3) cells using UDPG as substrate in presence of G-6-P by 14C-glucose incorporation based Michaelis-Menton plot analysis; design: species or system Saccharomyces cerevisiae
# Method in brief: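 Ni-NTA then Q-Sepharose purified enzyme (5 μg/ml) assayed by radiolabelled glucose transfer from UDPG into glycogen. UDPG varied 0.2–8 mM with 7.2 mM G6P, covaried against fixed inhibitor levels, 2% (v/v) DMSO throughout. Data fitted to competitive, non-competitive and uncompetitive models, chosen by goodness-of-fit and residuals. Ki given as mean ± SEM of three independent experiments in duplicate.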
Compound,Activity [1] [%],Activity [3] [%],IC50 [6] [µM],Activity [7] [%],Activity [8] [%],Activity [2] [%],Activity [9] [%],also measured
COc1ccc(-c2ccc(CCC(=O)O)n2-c2ccc(O)cc2)cc1,–,–,–,50.6,84,–,34.5,–
O=C(O)CCc1ccc(-c2ccccc2)n1-c1ccc(O)cc1,–,–,384,40.1,58.9,–,40.1,inhibition [10]: inactive; inhibition [11]: inactive
Oc1ccc(-c2n[nH]cc2-c2ccc(Cl)c(Cl)c2)c(O)c1O,52.5,–,19.5,–,–,–,–,–
Oc1ccc(-c2n[nH]cc2-c2ccccc2)c(O)c1O,84.7,25.2,–,–,–,> 95,–,–
Oc1ccc(-c2n[nH]c(C(F)(F)F)c2-c2ccc(Cl)c(Cl)c2)c(O)c1O,12.2,5.28,13.7,–,–,47.4,–,–
O=C(O)CCc1ccc(-c2ccccc2)n1-c1ccc(F)cc1,–,–,–,72.1,87.5,–,84.7,–
NC(=O)c1ccc(-n2c(CCC(=O)O)ccc2-c2ccccc2)cc1,–,–,–,40.6,78.7,–,49.3,–
O=[N+]([O-])c1ccc(-c2c[nH]nc2-c2ccc(O)c(O)c2O)cc1,66.8,85,34,–,–,78.4,–,–
Oc1ccc(-c2c(-c3ccccc3)ncn2CCc2c[nH]cn2)cc1,–,–,–,56.6,93.4,–,66.6,–
Cc1[nH]nc(-c2ccc(O)c(O)c2O)c1-c1ccc(F)cc1,94,89,–,–,–,> 95,–,–
c1ccc(-c2ncn(CCc3c[nH]cn3)c2-c2ccncc2)cc1,–,–,–,94.4,> 95,–,72.7,–
O=c1ccn([C@@H]2O[C@H](COP(=O)(O)OP(=O)(O)O)[C@@H](O)[C@H]2O)c(=O)[nH]1 [URIDINE_DIPHOSPHATE],–,–,–,–,–,–,–,Ki [12]: 350 µM

# Now from value to molecule, other results behind:
Activity [1] [%],Activity [3] [%],IC50 [6] [µM],Activity [7] [%],Activity [8] [%],Compound,Activity [2] [%],Activity [9] [%],also measured
1.43,10.5,6.54,–,–,O=[N+]([O-])c1ccc(-c2c(-c3ccc(O)c(O)c3O)n[nH]c2C(F)(F)F)cc1,18.8,–,inhibition [4]: > 30%; inhibition [5]: > 30%
80.1,> 95,–,–,–,COC(=O)c1ccc(-c2c(-c3ccc(O)c(O)c3O)n[nH]c2C)cc1,90.6,–,–
22.6,23,9.82,–,–,Oc1ccc(-c2c[nH]nc2-c2ccc(O)c(O)c2O)cc1,6.21,–,–
78.4,74.2,72.4,–,–,Oc1ccc(-c2c(-c3cc(F)c(O)cc3O)n[nH]c2C(F)(F)F)cc1,65.2,–,–
47.5,11.8,19.8,–,–,Oc1ccc(-c2n[nH]c(C(F)(F)F)c2-c2ccc(Cl)cc2)c(O)c1O,51.5,–,inhibition [4]: > 30%; inhibition [5]: > 30%
42,8.14,10.1,–,–,N#Cc1ccc(-c2c(-c3ccc(O)c(O)c3O)n[nH]c2C(F)(F)F)cc1,51.2,–,–
84.7,81.7,–,–,–,Cc1[nH]nc(-c2ccc(O)c(O)c2O)c1-c1ccc(Cl)c(Cl)c1,> 95,–,–
–,–,–,93.3,> 95,CN1CCCC1CCn1cnc(-c2ccccc2)c1-c1ccncc1 (stereo unspecified),–,> 95,–
81.4,40.3,–,–,–,Oc1ccc(-c2n[nH]c(C(F)(F)F)c2-c2ccc(OC(F)(F)F)cc2)c(O)c1O,91.6,–,–
–,–,–,84.3,> 95,Cc1ccc(-c2ccccc2)n1-c1ccc(O)cc1,–,79.7,–
47.2,5.68,16.4,–,–,Oc1ccc(-c2n[nH]c(C(F)(F)F)c2-c2ccccc2)c(O)c1O,51.8,–,–
> 95,87.9,–,–,–,Oc1ccc(-c2n[nH]c(C(F)(F)F)c2-c2ccc(Cl)cc2)c(O)c1,> 95,–,–
89.2,92.7,–,–,–,O=[N+]([O-])c1ccc(-c2c(-c3ccc(O)cc3O)n[nH]c2C(F)(F)F)cc1,82.3,–,–
–,–,–,> 95,> 95,Oc1ccc(-n2c(-c3ccccc3)ccc2-c2ccccc2)cc1,–,86,–
–,–,–,> 95,> 95,Oc1ccc(-c2c(-c3ccccc3)ncn2CCCn2ccnc2)cc1,–,94.8,–
91.8,> 95,52.9,6.47,4.34,Cc1[nH]nc(-c2ccc(O)c(O)c2O)c1-c1ccc(Cl)cc1,> 95,3.52,–
47.8,11.7,14.1,–,–,Oc1ccc(-c2n[nH]c(C(F)(F)F)c2-c2ccc(F)cc2)c(O)c1O,45.7,–,inhibition [4]: > 30%; inhibition [5]: > 30%
